Measurements reported in ChEMBL document CHEMBL1949561, “Synthesis and triplex-forming ability of oligonucleotides bearing 1-substituted 1H-1,2,3-triazole nucleobases” (Bioorg Med Chem, 2011).

Key:
Assay type in all cases: nucleic-acid assay
[1] = tested on: Nucleic Acid; assay: Binding affinity to 5'-GCTAAAAAGACAGAGAGATCG-3'/5'- CGATCTCTCTGTCTTTTTAGC-3' double stranded DNA assessed as melting temperature at 1.9 uM in sodium cacodylate buffer at pH 6.8 by UV spectrophotometric analysis
In short: (§1)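 Each oligonucleotide at 1.9 µM final. Absorbance at 260 nm recorded from 5 °C to 85 °C at 0.5 °C/min; Tm taken from the melting profile.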

[2] = tested on: Nucleic Acid; assay: Binding affinity to 5'-GCTAAAAAGAGAGAGAGATCG-3'/5'- CGATCTCTCTCTCTTTTTAGC-3' double stranded DNA assessed as melting temperature at 1.9 uM in sodium cacodylate buffer at pH 6.8 by UV spectrophotometric analysis; in short: as §1
[3] = tested on: Nucleic Acid; assay: Binding affinity to 5'-GCTAAAAAGAGAGAGAGATCG-3'/5'- CGATCTCTCTCTCTTTTTAGC-3' double stranded DNA assessed as melting temperature at 1.5 uM in sodium phosphate buffer at pH 7 by UV spectrophotometric analysis
In short: (§2)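 UV melting of triplexes between each modified TFO and the 21-bp duplex target, in 7 mM sodium phosphate buffer (pH 7.0), 140 mM KCl and 10 mM MgCl₂. Each oligonucleotide at 1.5 µM final. Absorbance followed at 260 nm from 5 °C to 85 °C, scanned at 0.5 °C/min, to give Tm.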

[4] = tested on: Nucleic Acid; assay: Binding affinity to 5'-GCTAAAAAGATAGAGAGATCG-3'/5'- CGATCTCTCTATCTTTTTAGC-3' double stranded DNA assessed as melting temperature at 1.5 uM in sodium phosphate buffer at pH 7 by UV spectrophotometric analysis; in short: as §2
[5] = tested on: Nucleic Acid; assay: Binding affinity to 5'-GCTAAAAAGAAAGAGAGATCG-3'/5'- CGATCTCTCTTTCTTTTTAGC-3' double stranded DNA assessed as melting temperature at 1.5 uM in sodium phosphate buffer at pH 7 by UV spectrophotometric analysis; in short: as §2
[6] = tested on: Nucleic Acid; assay: Binding affinity to 5'-GCTAAAAAGAAAGAGAGATCG-3'/5'- CGATCTCTCTTTCTTTTTAGC-3' double stranded DNA assessed as melting temperature at 1.9 uM in sodium cacodylate buffer at pH 6.8 by UV spectrophotometric analysis; in short: as §1
[7] = tested on: Nucleic Acid; assay: Binding affinity to 5'-GCTAAAAAGACAGAGAGATCG-3'/5'- CGATCTCTCTGTCTTTTTAGC-3' double stranded DNA assessed as change in melting temperature at 1.5 uM in sodium phosphate buffer at pH 7 by UV spectrophotometric analysis
[8] = tested on: Nucleic Acid; assay: Binding affinity to5'-GCTAAAAAGACAGAGAGATCG-3'/5'- CGATCTCTCTGTCTTTTTAGC-3' double stranded DNA assessed as melting temperature at 1.5 uM in sodium phosphate buffer at pH 7 by UV spectrophotometric analysis; in short: as §2
[9] = tested on: Nucleic Acid; assay: Binding affinity to 5'-GCTAAAAAGATAGAGAGATCG-3'/5'- CGATCTCTCTATCTTTTTAGC-3' double stranded DNA assessed as melting temperature at 1.9 uM in sodium cacodylate buffer at pH 6.8 by UV spectrophotometric analysis; in short: as §1

Cc1cn([C@H]2C[C@H](OP(=O)(O)OC[C@H]3O[C@@H](n4cc(C)c(=O)[nH]c4=O)C[C@@H]3OP(=O)(O)OC[C@H]3O[C@@H](n4cc(C)c(N)nc4=O)C[C@@H]3OP(=O)(O)OC[C@H]3O[C@@H](n4cc(C)c(=O)[nH]c4=O)C[C@@H]3OP(=O)(O)OC[C@H]3O[C@@H](n4cc(C)c(N)nc4=O)C[C@@H]3OP(=O)(O)OC[C@H]3O[C@@H](n4cc(C)c(=O)[nH]c4=O)C[C@@H]3OP(=O)(O)OC[C@H]3O[C@@H](c4cn(-c5ccccc5)nn4)C[C@@H]3OP(=O)(O)OC[C@H]3O[C@@H](n4cc(C)c(=O)[nH]c4=O)C[C@@H]3OP(=O)(O)OC[C@H]3O[C@@H](n4cc(C)c(N)nc4=O)C[C@@H]3OP(=O)(O)OC[C@H]3O[C@@H](n4cc(C)c(=O)[nH]c4=O)C[C@@H]3OP(=O)(O)OC[C@H]3O[C@@H](n4cc(C)c(=O)[nH]c4=O)C[C@@H]3OP(=O)(O)OC[C@H]3O[C@@H](n4cc(C)c(=O)[nH]c4=O)C[C@@H]3OP(=O)(O)OC[C@H]3O[C@@H](n4cc(C)c(=O)[nH]c4=O)C[C@@H]3OP(=O)(O)OC[C@H]3O[C@@H](n4cc(C)c(=O)[nH]c4=O)C[C@@H]3O)[C@@H](COP(=O)(O)O[C@H]3C[C@H](n4cc(C)c(=O)[nH]c4=O)O[C@@H]3CO)O2)c(=O)nc1N
Tm [1]: 29 °C
Tm [2]: 17 °C
Tm [3]: < 10 °C
Tm [4]: 17 °C
Tm [5]: < 10 °C
Tm [6]: 19 °C
ΔTm [7]: 8 °C
Tm [8]: 25 °C
Tm [9]: 23 °C

Cc1cn([C@H]2C[C@H](OP(=O)(O)OC[C@H]3O[C@@H](n4cc(C)c(=O)[nH]c4=O)C[C@@H]3OP(=O)(O)OC[C@H]3O[C@@H](n4cc(C)c(N)nc4=O)C[C@@H]3OP(=O)(O)OC[C@H]3O[C@@H](n4cc(C)c(=O)[nH]c4=O)C[C@@H]3OP(=O)(O)OC[C@H]3O[C@@H](n4cc(C)c(N)nc4=O)C[C@@H]3OP(=O)(O)OC[C@H]3O[C@@H](n4cc(C)c(=O)[nH]c4=O)C[C@@H]3OP(=O)(O)OC[C@H]3O[C@@H](n4cc(C)c(=O)[nH]c4=O)C[C@@H]3OP(=O)(O)OC[C@H]3O[C@@H](n4cc(C)c(=O)[nH]c4=O)C[C@@H]3OP(=O)(O)OC[C@H]3O[C@@H](n4cc(C)c(N)nc4=O)C[C@@H]3OP(=O)(O)OC[C@H]3O[C@@H](n4cc(C)c(=O)[nH]c4=O)C[C@@H]3OP(=O)(O)OC[C@H]3O[C@@H](n4cc(C)c(=O)[nH]c4=O)C[C@@H]3OP(=O)(O)OC[C@H]3O[C@@H](n4cc(C)c(=O)[nH]c4=O)C[C@@H]3OP(=O)(O)OC[C@H]3O[C@@H](n4cc(C)c(=O)[nH]c4=O)C[C@@H]3OP(=O)(O)OC[C@H]3O[C@@H](n4cc(C)c(=O)[nH]c4=O)C[C@@H]3O)[C@@H](COP(=O)(O)O[C@H]3C[C@H](n4cc(C)c(=O)[nH]c4=O)O[C@@H]3CO)O2)c(=O)nc1N
Tm [1]: 28 °C
Tm [2]: 22 °C
Tm [3]: 20 °C
Tm [4]: 17 °C
Tm [5]: 44 °C
Tm [6]: 45 °C
Tm [8]: 25 °C
Tm [9]: 21 °C

Cc1cn([C@H]2C[C@H](OP(=O)(O)OC[C@H]3O[C@@H](n4cc(C)c(=O)[nH]c4=O)C[C@@H]3OP(=O)(O)OC[C@H]3O[C@@H](n4cc(C)c(N)nc4=O)C[C@@H]3OP(=O)(O)OC[C@H]3O[C@@H](n4cc(C)c(=O)[nH]c4=O)C[C@@H]3OP(=O)(O)OC[C@H]3O[C@@H](n4cc(C)c(N)nc4=O)C[C@@H]3OP(=O)(O)OC[C@H]3O[C@@H](n4cc(C)c(=O)[nH]c4=O)C[C@@H]3OP(=O)(O)OC[C@H]3O[C@@H](c4cn(-c5ccc(C(=O)O)cc5)nn4)C[C@@H]3OP(=O)(O)OC[C@H]3O[C@@H](n4cc(C)c(=O)[nH]c4=O)C[C@@H]3OP(=O)(O)OC[C@H]3O[C@@H](n4cc(C)c(N)nc4=O)C[C@@H]3OP(=O)(O)OC[C@H]3O[C@@H](n4cc(C)c(=O)[nH]c4=O)C[C@@H]3OP(=O)(O)OC[C@H]3O[C@@H](n4cc(C)c(=O)[nH]c4=O)C[C@@H]3OP(=O)(O)OC[C@H]3O[C@@H](n4cc(C)c(=O)[nH]c4=O)C[C@@H]3OP(=O)(O)OC[C@H]3O[C@@H](n4cc(C)c(=O)[nH]c4=O)C[C@@H]3OP(=O)(O)OC[C@H]3O[C@@H](n4cc(C)c(=O)[nH]c4=O)C[C@@H]3O)[C@@H](COP(=O)(O)O[C@H]3C[C@H](n4cc(C)c(=O)[nH]c4=O)O[C@@H]3CO)O2)c(=O)nc1N
Tm [3]: < 10 °C
Tm [4]: < 10 °C
Tm [5]: < 10 °C
ΔTm [7]: 11 °C
Tm [8]: 21 °C

Cc1cn([C@H]2C[C@H](OP(=O)(O)OC[C@H]3O[C@@H](n4cc(C)c(=O)[nH]c4=O)C[C@@H]3OP(=O)(O)OC[C@H]3O[C@@H](n4cc(C)c(N)nc4=O)C[C@@H]3OP(=O)(O)OC[C@H]3O[C@@H](n4cc(C)c(=O)[nH]c4=O)C[C@@H]3OP(=O)(O)OC[C@H]3O[C@@H](n4cc(C)c(N)nc4=O)C[C@@H]3OP(=O)(O)OC[C@H]3O[C@@H](n4cc(C)c(=O)[nH]c4=O)C[C@@H]3OP(=O)(O)OC[C@H]3O[C@@H](c4cn(-c5ccc(NC(N)=O)cc5)nn4)C[C@@H]3OP(=O)(O)OC[C@H]3O[C@@H](n4cc(C)c(=O)[nH]c4=O)C[C@@H]3OP(=O)(O)OC[C@H]3O[C@@H](n4cc(C)c(N)nc4=O)C[C@@H]3OP(=O)(O)OC[C@H]3O[C@@H](n4cc(C)c(=O)[nH]c4=O)C[C@@H]3OP(=O)(O)OC[C@H]3O[C@@H](n4cc(C)c(=O)[nH]c4=O)C[C@@H]3OP(=O)(O)OC[C@H]3O[C@@H](n4cc(C)c(=O)[nH]c4=O)C[C@@H]3OP(=O)(O)OC[C@H]3O[C@@H](n4cc(C)c(=O)[nH]c4=O)C[C@@H]3OP(=O)(O)OC[C@H]3O[C@@H](n4cc(C)c(=O)[nH]c4=O)C[C@@H]3O)[C@@H](COP(=O)(O)O[C@H]3C[C@H](n4cc(C)c(=O)[nH]c4=O)O[C@@H]3CO)O2)c(=O)nc1N
Tm [1]: 29 °C
Tm [2]: 17 °C
Tm [3]: 13 °C
Tm [4]: 13 °C
Tm [5]: 12 °C
Tm [6]: 18 °C
ΔTm [7]: 11 °C
Tm [8]: 24 °C
Tm [9]: 18 °C

CCOC(=O)Cn1cc([C@H]2C[C@H](OP(=O)(O)OC[C@H]3O[C@@H](n4cc(C)c(=O)[nH]c4=O)C[C@@H]3OP(=O)(O)OC[C@H]3O[C@@H](n4cc(C)c(N)nc4=O)C[C@@H]3OP(=O)(O)OC[C@H]3O[C@@H](n4cc(C)c(=O)[nH]c4=O)C[C@@H]3OP(=O)(O)OC[C@H]3O[C@@H](n4cc(C)c(=O)[nH]c4=O)C[C@@H]3OP(=O)(O)OC[C@H]3O[C@@H](n4cc(C)c(=O)[nH]c4=O)C[C@@H]3OP(=O)(O)OC[C@H]3O[C@@H](n4cc(C)c(=O)[nH]c4=O)C[C@@H]3OP(=O)(O)OC[C@H]3O[C@@H](n4cc(C)c(=O)[nH]c4=O)C[C@@H]3O)[C@@H](COP(=O)(O)O[C@H]3C[C@H](n4cc(C)c(=O)[nH]c4=O)O[C@@H]3COP(=O)(O)O[C@H]3C[C@H](n4cc(C)c(N)nc4=O)O[C@@H]3COP(=O)(O)O[C@H]3C[C@H](n4cc(C)c(=O)[nH]c4=O)O[C@@H]3COP(=O)(O)O[C@H]3C[C@H](n4cc(C)c(N)nc4=O)O[C@@H]3COP(=O)(O)O[C@H]3C[C@H](n4cc(C)c(=O)[nH]c4=O)O[C@@H]3COP(=O)(O)O[C@H]3C[C@H](n4cc(C)c(N)nc4=O)O[C@@H]3COP(=O)(O)O[C@H]3C[C@H](n4cc(C)c(=O)[nH]c4=O)O[C@@H]3CO)O2)nn1
Tm [3]: 12 °C
Tm [4]: 14 °C
Tm [5]: < 10 °C
Tm [8]: 20 °C
